CHOP UPR activ – activators of apoptotic CHOP UPR arm, primary screen, cell-based, CHO-CHOP luciferase reporter, luminescence, uHTS | UPR activation; percent of tunicamycin response over DMSO baseline | AID 449763, 2010 | activation, % at 10 µM | 0.34% of 330,000 active;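 active = at 10 µM dose, activation of 40% or more, normalized to positive control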;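 also: 100% = tunicamycin at 10 µg/mL and 0% = DMSO alone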
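Test system: CHO-CHOP cells, stable luciferase reporter of PERK-eIF2a-CHOP signalling | Quantity: 500 CHO-CHOP cells per well | Buffer or medium: F12 plus 10% serum | Compound dosing: 10 µM single point, 0.5% DMSO | Schedule: 6 h compound treatment, 37 °C | Signal: Luciferase luminescence | Control set: Tunicamycin high control, DMSO low control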
Dynein transport – inhibitors of GR-EGFP nuclear translocation, primary screen, dynein cargo transport inhibitor project, imaging, high-content, 3617.4 mouse cells; test concentration mostly 20 µM; stimulated with dexamethasone, 1 µM; active compounds read low; z-score, hits read low; 0.47% of 220,000 active; AID 1381, 2008;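 active = plate z-score of nuclear minus cytoplasmic receptor signal below a set negative limit, without overly bright fluorescence or cell loss, cut at about -3.5 in these data, passing the limit was not always enough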;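 also: z-score of nuclear minus cytoplasmic ring GR-EGFP intensity difference per well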
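medium = tetracycline-free induction medium containing charcoal-stripped FBS | also added = 1.0 µM final dexamethasone stimulus | schedule = 48 h induction, 1 h compound, 30 min dex at 37 °C | technique = fixed, Hoechst-stained cells imaged at 10x for EGFP | measure = GR-EGFP nuclear translocation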
CHOP inhibitor – inhibitors of CHOP promoter induction, primary screen, cell-based, unfolded protein response, luciferase reporter; inhibition, % at 10 µM; CHO-K1 CHOP-promoter luciferase, tunicamycin-induced, 15-18 h; 3.8% of 220,000 active;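 active = compounds that reduced the stress-induced luciferase reporter signal by more than about 70% of percent inhibition, limit read from the data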;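 also: 0% = tunicamycin plus vehicle and 100% = wells without tunicamycin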
UPR XBP1 act – activators of adaptive XBP1 UPR arm, primary screen, cell-based, CHO-XBP1 luciferase reporter, luminescence, uHTS. AID 463104, 2010. activation, % at 20 µM. IRE1-XBP1 UPR activation; percent of tunicamycin response, DMSO as zero. 0.33% of 330,000 active;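 active = versus positive control, 20 µM dose yields 30% or more activation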;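 also: 100% = tunicamycin at 10 µg/mL and 0% = DMSO only wells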
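Material: CHO-XBP1 cells stably carrying IRE1-XBP1-driven luciferase reporter | Medium: F12 with 10% serum | Compound dosing: 20 µM single concentration, DMSO 1% | Incubation: Overnight seeding at 37 °C, 6 h compound treatment at 37 °C | Detection: Steady-Glo luminescence read | Read-out basis: % activation of reporter signal versus tunicamycin and DMSO controls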
Lmaj promast – Leishmania major promastigote growth inhibition, primary screen. Leishmania major promastigotes, resazurin fluorescence viability. inhibition, % at 10 µM. 9% of 200,000 active; in the data active = inhibition above about 50%;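 also: promastigotes grown with compound for 44 hours at 28 °C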
T cruzi inh – inhibitors of intracellular T. cruzi growth, primary screen, luminescence, NIH3T3 host cells. T. cruzi beta-gal in NIH3T3, 90 h. inhibition, % (test concentration not listed). 1.4% of 300,000 active;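 active = mean inhibition across valid replicates above about 55%, limit read from the data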;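 also: signal also drops with host cell toxicity which is not excluded here; 0% = plate median of DMSO wells and 100% = zero luminescence signal; higher percent means less beta-gal luminescence so fewer parasites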
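assay system = mouse NIH/3T3 fibroblasts infected with β-gal-expressing T. cruzi Tulahuen C4 | input = 5,000 NIH/3T3 host cells per well | buffer or medium = DMEM plus 2% FBS | timing = 3 h host attachment, then at least 90 h co-culture | measured by = GalScreen luminescence, 60 min | evaluation = luminescence reflecting intracellular parasite burden, expressed as percent inhibition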
UPR XBP1 confirm – IRE1-XBP1 UPR arm activators, confirmation, cell-based, CHO-XBP1 luciferase reporter, luminescence, single concentration. shares compounds with UPR XBP1 act. activation, % at 20 µM. 63% of 1,000 active. AID 485299, 2010;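 active = reporter signal at least 30% of the positive control's activation in two or more of four replicate wells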;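 also: plate controls were DMSO negative control for no effect and tunicamycin 10 µg/mL positive control for full effect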
The depositor's hits bear a star; nt = not tested or not shown. The sample as a whole holds a higher share of hits than the screen did.

SMILES | CHOP UPR activ | Dynein transport | CHOP inhibitor | UPR XBP1 act | Lmaj promast | T cruzi inh | UPR XBP1 confirm
CC(C(=O)c1ccc(-c2ccccc2)cc1)[n+]1ccccc1 (stereo unspecified) | -2.1 | 0.786 | -22.8 | -2.6 | 34.3 | -1.4 | nt
N=c1n(CC(=O)c2ccc([N+](=O)[O-])cc2)c2ccccc2n1Cc1ccccc1 | 9.2 | -1.07 | 75.0* | 140.2* | 99.3* | 25.6 | 24.3
CCn1c(SCC(=O)c2c[nH]c3ccccc23)nnc1-c1cccs1 | -2.6 | 2.9 | nt | 0.9 | 0.3 | 10.4 | nt
N#Cc1ccccc1NC(=O)COC(=O)CN1C(=O)C2CCCCC2C1=O (stereo unspecified) | 2.2 | nt | nt | 0.8 | nt | nt | nt
O=C(Cn1cnc2ccccc2c1=O)Nc1ccc2c(c1)CCC2 | 0.4 | -0.363 | 16.6 | -1.5 | -2.6 | 18.9 | nt
Cc1ccc(C(=O)Nc2cc(S(=O)(=O)N3CCOCC3)ccc2N2CCCC2)cc1 | 0.7 | nt | nt | 35.4* | nt | nt | 37.7*
COc1ccc(/C=N/Nc2cc(C)nc3ccc(Br)cc23)cc1 | 20.0 | nt | nt | 32.1* | nt | 59.2* | 36.3*
O=[N+]([O-])c1ccc(N2CCc3ccccc3C2)cc1 | 2.1 | nt | nt | -1.3 | nt | -2.8 | nt
CCCN1CCc2c(sc(NC(=O)c3ccc(S(=O)(=O)N(C)c4ccccc4)cc3)c2C(N)=O)C1 | 3.1 | nt | nt | 40.3* | nt | 14.9 | 5.0
Cc1cccc2cc(CN(CC3CCCO3)C(=O)NC3CCCCC3)c(=O)[nH]c12 (stereo unspecified) | 0.3 | 0.0837 | 34.1 | -3.2 | 7.2 | 14.6 | nt
Nc1ccc(NC(=O)c2ccccc2)c2c1C(=O)c1ccccc1C2=O | 0.5 | -0.441 | -0.5 | 32.1* | 1.6 | -6.0 | 26.1
Oc1ccc(-c2nc3ccc4ccccc4c3c3c2CCC3)cc1O | 32.8 | -0.0878 | 34.1 | 31.3* | 24.6 | 8.6 | 50.6*
CN(C)CCCN(C(=O)c1cc(-c2cccs2)nc2ccccc12)c1nc2ccc(F)cc2s1 | 5.1 | nt | nt | 33.5* | nt | 29.8 | 39.8*
COc1cc(CNCCc2c[nH]c3ccccc23)cc(Cl)c1OCC(N)=O | -0.1 | -0.187 | -1.4 | -2.3 | 12.2 | -6.1 | nt
CCCn1c(N)c(C(=O)CN(C)CC(=O)Nc2ccccc2C(F)(F)F)c(=O)[nH]c1=O | -0.9 | nt | nt | 0.3 | nt | nt | nt
Cc1ccc(S(=O)(=O)c2cc3c(=O)n4cccc(C)c4nc3n(Cc3ccncc3)c2=N)cc1 | 15.3 | nt | nt | 48.8* | nt | 11.4 | 19.5
O=C(COc1ccc(Cl)cc1Cl)NN=C1c2ccccc2-c2ccccc21 | 7.2 | -0.206 | 85.5* | 88.7* | 19.8 | 0.3 | 96.0*
COc1ccccc1-c1sc2cc3c(cc2c1-c1ccc(OCCN2CCCCC2)cc1)OCO3 | 6.3 | nt | nt | 34.9* | nt | nt | 35.9*
COC(=O)c1ccc(CSc2nc3ccccc3c(=O)n2-c2ccccc2)o1 | -2.1 | 0.823 | 29.9 | 34.7* | 19.3 | 15.1 | 11.9
Oc1oc(-c2ccccc2)nc1C=Nc1ccccc1 | 3.2 | -0.723 | -32.3 | 3.2 | -5.0 | 9.6 | nt
O=C(CN1C(=O)/C(=C/c2ccc(Cl)cc2)SC1=S)NC1C=CS(=O)(=O)C1 (stereo unspecified) | 1.8 | nt | nt | 44.0* | nt | -6.5 | 2.9
FC(F)(F)c1nc2ccccc2n2c(-c3ccc(Cl)cc3)nnc12 | 13.4 | -0.567 | 29.0 | 46.6* | -1.7 | 0.1 | 53.7*
CCOc1ccc(OCC(=O)N(CCC2=CCCCC2)c2c(N)n(Cc3ccccc3)c(=O)[nH]c2=O)cc1 | 1.8 | nt | nt | 31.0* | nt | 1.6 | 6.7
COc1ccc(CCNC(=O)/C(C#N)=C2\N=C(NC(=O)c3ccco3)c3ccccc32)cc1 | 10.7 | 0.0215 | -21.5 | 33.0* | nt | -2.1 | 24.1
CCOC(=O)N1CCN(S(=O)(=O)c2ccc(Cl)cc2)CC1 | 0.4 | nt | nt | -1.2 | nt | 1.9 | nt
